Test results from ChEMBL document CHEMBL1255341, “Effect of ketoconazole on the pharmacokinetics of maribavir in healthy adults” (Antimicrob Agents Chemother, 2008).

Experiments:
[1] = AUC (0 to t) in human at 400 mg, po administered with 400 mg ketoconazole after 7 days; format: ADME, organism-based; conditions: plasma
Outline: (§1)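 Healthy adults (n = 20) in a two-sequence crossover with a 1-week washout. Single oral 400 mg dose after overnight fast, 4 h post-dose fast; ketoconazole 400 mg oral given 1 h before in the combination period. Plasma sampled predose and 0.5–24 h; validated LC-MS/MS after solid-phase extraction (5–1,000 ng/ml). AUC0-t by log-linear trapezoidal method; AUC0-∞ = AUC0-t + Clast/λz.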

[2] = AUC (0 to infinity) in human at 400 mg, po administered with 400 mg ketoconazole after 7 days; format: ADME, organism-based; design: dose 400 mg, time infinity, route oral; conditions: plasma; outline: as §1
[3] = Terminal elimination half-life in human at 400 mg, po administered with 400 mg ketoconazole after 7 days; format: ADME, organism-based; conditions: in vivo
Outline: (§2)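 Crossover in healthy adults: single fasted oral 400 mg dose, alone or 1 h after oral ketoconazole 400 mg, with a 1-week washout. Plasma drawn predose through 24 h and assayed by LC-MS/MS. λz from log-linear terminal-phase regression; t1/2 = 0.693/λz; CL/F = dose/AUC0-∞; Vz/F = dose/(λz × AUC0-∞). Nominal times used.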

[4] = Tmax in human plasma at 400 mg, po after 24 hrs; format: ADME, organism-based
Outline: (§3)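 Fasted healthy adults got a single oral 400 mg dose, alone or 1 h after ketoconazole 400 mg orally, in crossover periods separated by 1 week. Blood taken predose and at 0.5, 1, 1.5, 2, 3, 4, 6, 8, 12, 16, 24 h; analytes measured by validated LC-MS/MS. Cmax and tmax read from the profiles; tmax ranks compared by ANOVA.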

[5] = Cmax in human plasma at 400 mg, po after 24 hrs; format: ADME, organism-based; design: dose 400 mg, route oral; outline: as §3
[6] = Terminal elimination half-life in human at 400 mg, po after 24 hrs; format: ADME, organism-based; conditions: in vivo; outline: as §2
[7] = AUC (0 to t) in human at 400 mg, po after 24 hrs; format: ADME, organism-based; design: time < 24 hr, dose 400 mg, route oral; conditions: plasma; outline: as §1
[8] = AUC (0 to infinity) in human at 400 mg, po after 24 hrs; format: ADME, organism-based; design: dose 400 mg, route oral, time infinity; conditions: plasma; outline: as §1
[9] = Volume of distribution with respect to oral bioavailability in human at 400 mg, po after 24 hrs; format: ADME, organism-based; conditions: in vivo, read-out: Vss/F; outline: as §2
[10] = Apparent oral clearance in human at 400 mg, po after 24 hrs; format: ADME, organism-based; conditions: in vivo; outline: as §2
Homo sapiens [11] = assay: Drug excretion in human at 400 mg, po after 24 hrs; format: ADME, organism-based; conditions: in vivo
Outline: (§4)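 24-h urine collected from the first void after the oral 400 mg dose, given alone or 1 h after ketoconazole 400 mg, in a crossover of healthy adults. Amount excreted (Ae) measured by LC-MS/MS after solid-phase extraction. Renal clearance = Ae/AUC0-24 from plasma sampled over 24 h.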

[12] = Cmax in human plasma at 400 mg, po administered with 400 mg ketoconazole after 7 days; format: ADME, organism-based; design: dose 400 mg, route oral; outline: as §3
[13] = Tmax in human plasma at 400 mg, po administered with 400 mg ketoconazole after 7 days; format: ADME, organism-based; outline: as §3
[14] = Volume of distribution with respect to oral bioavailability in human at 400 mg, po administered with 400 mg ketoconazole after 7 days; format: ADME, organism-based; conditions: in vivo, read-out: Vss/F; outline: as §2
[15] = Apparent oral clearance in human at 400 mg, po administered with 400 mg ketoconazole after 7 days; format: ADME, organism-based; conditions: in vivo; outline: as §2
Homo sapiens [16] = assay: Drug excretion in human at 400 mg, po administered with 400 mg ketoconazole […]; format: ADME, organism-based; conditions: in vivo; outline: as §4
[17] = Renal clearance in human at 400 mg, po administered with 400 mg ketoconazole after 7 days; format: ADME, organism-based, Kidney; conditions: in vivo; outline: as §4
Homo sapiens [18] = assay: Tmax in human plasma assessed as VP 44469 at 400 mg, po after 24 hrs; format: ADME, organism-based; conditions: in vivo; outline: as §3
Homo sapiens [19] = assay: Cmax in human plasma assessed as VP 44469 at 400 mg, po after 24 hrs; format: ADME, organism-based; design: dose 400 mg, route oral; conditions: in vivo; outline: as §3
Homo sapiens [20] = assay: Terminal elimination half-life in human assessed as VP 44469 at 400 mg, po after 24 hrs; format: ADME, organism-based; conditions: in vivo; outline: as §2
Homo sapiens [21] = assay: AUC (0 to t) in human assessed as VP 44469 at 400 mg, po after 24 hrs; format: ADME, organism-based, Plasma; design: dose 400 mg, time < 24 hr, route oral; conditions: in vivo; outline: as §1
Homo sapiens [22] = assay: AUC (0 to infinity) in human assessed as VP 44469 at 400 mg, po after 24 hrs; format: ADME, organism-based, Plasma; design: dose 400 mg, time infinity, route oral; conditions: in vivo; outline: as §1
Homo sapiens [23] = assay: Volume of distribution with respect to oral bioavailability in human assessed as VP 44469 at 400 mg, po after 24 hrs; format: ADME, organism-based; conditions: in vivo; outline: as §2
Homo sapiens [24] = assay: Apparent oral clearance in human assessed as VP 44469 at 400 mg, po after 24 hrs; format: ADME, organism-based; conditions: in vivo; outline: as §2
Homo sapiens [25] = assay: Drug excretion in human assessed as VP 44469 at 400 mg, po after 24 hrs; format: ADME, organism-based; conditions: in vivo; outline: as §4
Homo sapiens [26] = assay: Renal clearance in human assessed as VP 44469 at 400 mg, po after 24 hrs; format: ADME, organism-based, Kidney; conditions: in vivo; outline: as §4
Homo sapiens [27] = assay: Tmax in human plasma assessed as VP 44469 at 400 mg, po administered with 400 mg ketoconazole after 7 days; format: ADME, organism-based; conditions: in vivo, 168 h; outline: as §3
Homo sapiens [28] = assay: Cmax in human plasma assessed as VP 44469 at 400 mg, po administered with 400 mg ketoconazole after 7 days; format: ADME, organism-based; design: dose 400 mg, route oral; conditions: in vivo, 168 h; outline: as §3
Homo sapiens [29] = assay: Terminal elimination half-life in human assessed as VP 44469 at 400 mg, po administered with 400 mg ketoconazole after 7 days; format: ADME, organism-based; conditions: in vivo, 168 h; outline: as §2
Homo sapiens [30] = assay: AUC (0 to t) in human assessed as VP 44469 at 400 mg, po administered with 400 mg ketoconazole after 7 days; format: ADME, organism-based, Plasma; conditions: in vivo, 168 h; outline: as §1
Homo sapiens [31] = assay: AUC (0 to infinity) in human assessed as VP 44469 at 400 mg, po administered with 400 mg ketoconazole after 7 days; format: ADME, organism-based, Plasma; design: dose 400 mg, route oral, time infinity; conditions: in vivo, 168 h; outline: as §1
Homo sapiens [32] = assay: Volume of distribution with respect to oral bioavailability in human assessed as VP 44469 at 400 mg, po administered with 400 mg ketoconazole after 7 days; format: ADME, organism-based; conditions: in vivo, 168 h; outline: as §2
Homo sapiens [33] = assay: Apparent oral clearance in human assessed as VP 44469 at 400 mg, po administered with 400 mg ketoconazole after 7 days; format: ADME, organism-based; conditions: in vivo, 168 h; outline: as §2
Homo sapiens [34] = assay: Drug excretion in human assessed as VP 44469 at 400 mg, po administered with 400 mg ketoconazole […]; format: ADME, organism-based; conditions: in vivo
Homo sapiens [35] = assay: Renal clearance in human assessed as VP 44469 at 400 mg, po administered with 400 mg ketoconazole […]; format: ADME, organism-based, Kidney; conditions: in vivo
Homo sapiens [36] = assay: Toxicity in human assessed as dysgeusia at 400 mg, po after 24 hrs; format: organism-based; conditions: in vivo
Outline: (§5)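 Healthy volunteers (20 enrolled) given single oral 400 mg doses, with or without oral ketoconazole 400 mg 1 h before, in crossover with a 1-week washout. The investigator recorded all adverse events, grading severity and drug relatedness. Clinical labs ran the day before and after dosing, ECGs predose and at 2 and 4 h, and liver tests at the day-15 follow-up.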

Homo sapiens [37] = assay: Toxicity in human assessed as adverse event at 400 mg, po after 24 hrs; format: organism-based; conditions: in vivo; outline: as §5
Homo sapiens [38] = assay: Toxicity in human assessed as dysgeusia at 400 mg, po administered with 400 mg ketoconazole after 7 days; format: organism-based; conditions: in vivo, 168 h; outline: as §5
Homo sapiens [39] = assay: Toxicity in human assessed as headache at 400 mg, po administered with 400 mg ketoconazole after 7 days; format: organism-based; conditions: in vivo, 168 h; outline: as §5
Homo sapiens [40] = assay: Toxicity in human assessed as adverse event at 400 mg, po administered with 400 mg ketoconazole after 7 days; format: organism-based; conditions: in vivo, 168 h; outline: as §5

AUC(0-t) at 168 h [1]: 173 µg·h/mL
AUC(0-inf) [2]: 194 µg·h/mL
half-life [3]: 6.88 h
Tmax [4]: 1.7 h
Cmax [5]: 19800 ng/mL
half-life [6]: 5.73 h
AUC(0-t) at 24 h [7]: 119 µg·h/mL
AUC(0-inf) [8]: 126 µg·h/mL
Vd/F [9]: 27.5 L
CL/F [10]: 59.3 mL/min
Activity (Homo sapiens [11]): 4.12 mg
Cmax [12]: 21800 ng/mL
Tmax [13]: 1.9 h
Vd/F [14]: 21.6 L
CL/F [15]: 38.7 mL/min
Activity (Homo sapiens [16]): 9.86 mg
CL renal at 168 h [17]: 0.953 mL/min
Tmax (Homo sapiens [18]): 2.5 h
Cmax (Homo sapiens [19]): 1600 ng/mL
t1/2 (Homo sapiens [20]): 6.83 h
AUC (Homo sapiens [21]): 15.6 µg·h/mL
AUC (Homo sapiens [22]): 17.4 µg·h/mL
Vss/F (Homo sapiens [23]): 235 L
CL/F (Homo sapiens [24]): 23.8 L/h
Activity (Homo sapiens [25]): 110 mg
CL_renal (Homo sapiens [26]): 7637 mL/h
Tmax (Homo sapiens [27]): 5.5 h
Cmax (Homo sapiens [28]): 1000 ng/mL
t1/2 (Homo sapiens [29]): 11.8 h
AUC (Homo sapiens [30]): 14.7 µg·h/mL
AUC (Homo sapiens [31]): 20.5 µg·h/mL
Vz/F (Homo sapiens [32]): 342 L
CL/F (Homo sapiens [33]): 21.1 L/h
Activity (Homo sapiens [34]): 95 mg
CL_renal (Homo sapiens [35]): 6876 mL/h
SMILES: CC(C)Nc1nc2cc(Cl)c(Cl)cc2n1[C@H]1O[C@@H](CO)[C@H](O)[C@@H]1O [MARIBAVIR]
Activity (Homo sapiens [36]): 47%
Activity (Homo sapiens [37]): 47%
Activity (Homo sapiens [38]): 35%
Activity (Homo sapiens [39]): 10%
Activity (Homo sapiens [40]): 45%
